Data: ChEMBL document CHEMBL1132623, “Structure-based design, synthesis, and biological evaluation of irreversible human rhinovirus 3C protease inhibitors. 4. Incorporation of P1 lactam moieties as L-glutamine replacements” (J Med Chem, 1999)

Experiments:
[1] = target: T1, Human rhinovirus A protease (Human rhinovirus sp.) (UniProt Q4U254); assay: Irreversible inhibition of human rhinovirus 3C protease
T1 sequence (whole entry): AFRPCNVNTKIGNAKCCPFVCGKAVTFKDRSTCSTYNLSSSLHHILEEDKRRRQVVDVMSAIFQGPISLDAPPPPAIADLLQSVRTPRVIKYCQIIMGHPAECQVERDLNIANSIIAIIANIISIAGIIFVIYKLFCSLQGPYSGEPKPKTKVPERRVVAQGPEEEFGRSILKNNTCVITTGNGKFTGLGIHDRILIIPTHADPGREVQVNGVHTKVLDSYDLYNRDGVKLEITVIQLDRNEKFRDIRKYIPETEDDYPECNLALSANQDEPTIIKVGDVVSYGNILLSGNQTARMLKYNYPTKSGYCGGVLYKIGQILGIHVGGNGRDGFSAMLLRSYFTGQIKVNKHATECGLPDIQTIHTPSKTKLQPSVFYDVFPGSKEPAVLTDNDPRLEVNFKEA

[2] = The 50% cytotoxic concentration was calculated as the concentration of the drug that decreased the percentage of formazan produced in drug-treated,uninfected cells to 50% of that produced in drug free uninfected cells on serotype 14.; assay type: functional
[3] = target: T2, Calpain-1 catalytic subunit (Homo sapiens) (UniProt P07384); assay: % activity against calpain 1 remaining after 10-15 min at 10 uM; details: Sus scrofa
T2 sequence (whole entry): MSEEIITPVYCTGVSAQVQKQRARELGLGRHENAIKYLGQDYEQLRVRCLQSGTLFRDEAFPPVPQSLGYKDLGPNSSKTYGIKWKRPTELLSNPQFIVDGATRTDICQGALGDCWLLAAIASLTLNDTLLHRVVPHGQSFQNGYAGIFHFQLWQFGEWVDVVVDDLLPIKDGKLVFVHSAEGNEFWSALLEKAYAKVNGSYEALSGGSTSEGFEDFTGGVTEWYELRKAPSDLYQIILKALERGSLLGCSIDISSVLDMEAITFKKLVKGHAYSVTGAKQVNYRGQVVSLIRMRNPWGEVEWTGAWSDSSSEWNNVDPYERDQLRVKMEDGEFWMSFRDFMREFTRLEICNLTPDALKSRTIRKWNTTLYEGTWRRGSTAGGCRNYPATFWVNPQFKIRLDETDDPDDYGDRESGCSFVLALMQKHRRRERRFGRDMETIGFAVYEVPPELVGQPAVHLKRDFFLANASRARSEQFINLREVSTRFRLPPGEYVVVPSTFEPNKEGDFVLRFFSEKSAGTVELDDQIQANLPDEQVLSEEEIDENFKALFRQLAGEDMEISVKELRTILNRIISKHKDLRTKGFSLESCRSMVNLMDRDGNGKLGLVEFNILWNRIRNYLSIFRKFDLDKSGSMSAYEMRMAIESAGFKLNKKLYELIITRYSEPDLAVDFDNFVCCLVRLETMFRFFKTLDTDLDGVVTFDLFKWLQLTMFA
Outline: (§1)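 Purified proteases: human liver cathepsin B, porcine erythrocyte calpain I, human neutrophil elastase, bovine chymotrypsin, human thrombin and bovine trypsin. Each enzyme was incubated with inhibitor for 10-15 min, at 10 µM or at 2 µM where specified. Residual enzyme activity is reported as % remaining.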

[4] = target: Cathepsin B (Homo sapiens) (UniProt P07858); assay: Inhibition of cathepsin B by the compound was measured as % activity of thrombin remaining after 10-15 min at 10 uM; outline: as §1
[5] = target: Chymotrypsinogen A (Bos taurus) (UniProt P00766); assay: Inhibition of Chymotrypsinogen by the compound was measured as % activity of thrombin remaining after 10-15 min at 10 uM; outline: as §1
[6] = target: T3, Neutrophil elastase (Homo sapiens) (UniProt P08246); assay: % activity against elastase remaining after 10-15 min at 10 uM; outline: as §1
T3 sequence (whole entry): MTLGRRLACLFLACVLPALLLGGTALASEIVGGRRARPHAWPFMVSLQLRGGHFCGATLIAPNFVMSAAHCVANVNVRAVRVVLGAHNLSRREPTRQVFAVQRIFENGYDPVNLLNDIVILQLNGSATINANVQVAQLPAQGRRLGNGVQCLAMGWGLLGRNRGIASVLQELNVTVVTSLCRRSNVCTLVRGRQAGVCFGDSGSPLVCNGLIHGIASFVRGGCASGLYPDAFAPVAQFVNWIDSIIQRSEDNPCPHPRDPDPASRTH

[7] = target: Prothrombin (Homo sapiens) (UniProt P00734); assay: Inhibition of thrombin by the compound was measured as % activity of thrombin remaining after 10-15 min at 10 uM; outline: as §1
[8] = target: T4, Serine protease 1 (Bos taurus) (UniProt P00760); assay: Inhibition of trypsin by the compound was measured as % activity of thrombin remaining after 10-15 min at 10 uM; outline: as §1
T4 sequence (whole entry): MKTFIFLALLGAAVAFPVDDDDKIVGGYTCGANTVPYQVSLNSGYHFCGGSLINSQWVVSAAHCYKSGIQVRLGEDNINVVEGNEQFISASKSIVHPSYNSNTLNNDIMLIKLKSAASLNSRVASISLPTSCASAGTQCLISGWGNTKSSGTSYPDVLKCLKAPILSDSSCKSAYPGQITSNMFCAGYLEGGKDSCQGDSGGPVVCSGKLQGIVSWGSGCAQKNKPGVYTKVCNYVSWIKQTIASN

[9] = target: T1, Human rhinovirus A protease (Human rhinovirus sp.); assay: The EC90 was calculated as the concentration of drug that increased the percentage of formazan production in drug treated, virus infected cells to 50% of that produced by drug free uninfected cells on human rhinovirus 1A.; assay type: functional
[10] = target: T1, Human rhinovirus A protease (Human rhinovirus sp.); assay: The EC90 was calculated as the concentration of drug that increased the percentage of formazan production in drug treated, virus infected cells to 50% of that produced by drug free uninfected cells on human rhinovirus 2.; assay type: functional
[11] = target: T1, Human rhinovirus A protease (Human rhinovirus sp.); assay: The EC90 was calculated as the concentration of drug that increased the percentage of formazan production in drug treated, virus infected cells to 50% of that produced by drug free uninfected cells on human rhinovirus-10.; assay type: functional
[12] = target: T1, Human rhinovirus A protease (Human rhinovirus sp.); assay: The EC90 was calculated as the concentration of drug that increased the percentage of formazan production in drug treated, virus infected cells to 50% of that produced by drug free uninfected cells on human rhinovirus-14.; assay type: functional
[13] = target: T2, Calpain-1 catalytic subunit (Homo sapiens); assay: % activity against calpain 1 remaining after 10-15 min at 2 uM; details: Sus scrofa; outline: as §1
[14] = target: Cathepsin B (Homo sapiens) (UniProt P07858); assay: Inhibition of cathepsin B by the compound was measured as % activity of thrombin remaining after 10-15 min at 2 uM; outline: as §1
[15] = target: Chymotrypsinogen A (Bos taurus) (UniProt P00766); assay: Inhibition of Chymotrypsinogen by the compound was measured as % activity of thrombin remaining after 10-15 min at 2 uM; outline: as §1
[16] = target: T3, Neutrophil elastase (Homo sapiens); assay: % activity against elastase remaining after 10-15 min at 2 uM; outline: as §1
[17] = target: Prothrombin (Homo sapiens) (UniProt P00734); assay: Inhibition of thrombin by the compound was measured as % activity of thrombin remaining after 10-15 min at 2 uM; outline: as §1
[18] = target: T4, Serine protease 1 (Bos taurus); assay: Inhibition of trypsin by the compound was measured as % activity of thrombin remaining after 10-15 min at 2 uM; outline: as §1
[19] = Increased percentage of formazan production in drug treated virus infected cells to equal 50% control drug free uninfected cells on serotype 14
[20] = target: T1, Human rhinovirus A protease (Human rhinovirus sp.); assay: The kobs/[I] value for the irreversible inhibitors was obtained by reaction initiated by addition of 50 nM 3CP,containing 1 uM substrate and varying inhibitor concentrations on serotype 2.
chymotrypsin = assay: half life towards biological agent (chymotrypsin); assay type: ADME
Outline: (§2)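 Compound at 25 µM in 100 mM potassium phosphate pH 7.4 was preincubated 5 min at 37 °C. Reaction was started with chymotrypsin (5 units/mL) or porcine intestinal peptidase (0.1 units/mL). Aliquots taken at 0 and 60 min were quenched in CH3CN and centrifuged. Parent was quantified by reverse-phase C8 HPLC with UV at 220 nm. 1-Naphthyl butyrate hydrolysis was the peptidase esterase control.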

[21] = half life towards biological agent (dithiothreitol 5 mM); assay type: ADME; details: dithiothreitol solution
[22] = half life towards biological agent (dog plasma); assay type: ADME, organism-based, Canis lupus familiaris
Outline: (§3)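 Human plasma (CPDA) or heparinized animal plasma, with rat plasma diluted 1:1 in 100 mM phosphate pH 7.4, and buffer controls, n = 3. Compound was added to 25 µM final at 37 °C and sampled periodically over 1 h. Samples were quenched in CH3CN, centrifuged, dried, reconstituted and analysed by reverse-phase HPLC. 1-Naphthyl butyrate was the esterase control.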

[23] = half life towards biological agent (human plasma); assay type: ADME, organism-based; outline: as §3
peptidase = assay: half life towards biological agent (peptidase); assay type: ADME; outline: as §2
[24] = half life towards biological agent (rat plasma); assay type: ADME, cell-free; outline: as §3

## CCOC(=O)/C=C/[C@H](C[C@@H]1CCCNC1=O)NC(=O)[C@@H](CC(=O)[C@@H](NC(=O)c1cc(C)on1)C(C)C)Cc1ccc(F)cc1
[1]
  K obs / 1: 500000 M⁻¹ s⁻¹
[2]
  CC50: > 100000 nM

## CCOC(=O)/C=C/[C@H](C[C@@H]1CCNC1=O)NC(=O)[C@H](Cc1ccc(F)cc1)NC(=O)[C@@H](NC(=O)c1cc(C)on1)C(C)(C)C
[3]
  Activity: 100%
[4]
  Activity: 81%
[5]
  Activity: 97%
[6]
  Activity: 96%
[1]
  K obs / 1: 980000 M⁻¹ s⁻¹
[7]
  Activity: 101%
[8]
  Activity: 95%
[2]
  CC50: > 100000 nM

## CCOC(=O)/C=C/[C@H](C[C@@H]1CCNC1=O)NC(=O)[C@H](Cc1ccccc1)NC(=O)[C@@H](NC(=O)OCc1ccccc1)C(C)C
[1]
  K obs / 1: 500000 M⁻¹ s⁻¹
[2]
  CC50: > 100000 nM

## CCOC(=O)/C=C/[C@H](CCC(N)=O)NC(=O)[C@@H](CC(=O)[C@@H](NC(=O)c1cc(C)on1)C(C)C)Cc1ccc(F)cc1
[9]
  EC90: 630 nM
[10]
  EC90: 280 nM

## CCOC(=O)/C=C/[C@H](C[C@@H]1CCCNC1=O)NC(=O)[C@H](Cc1ccc(F)cc1)NC(=O)[C@@H](NC(=O)c1cc(C)on1)C(C)C
[1]
  K obs / 1: 900000 M⁻¹ s⁻¹
[2]
  CC50: > 100000 nM

## CCOC(=O)/C=C/[C@H](C[C@@H]1CCNC1=O)NC(=O)[C@H](Cc1ccc(F)cc1)NC(=O)[C@@H](NC(=O)c1cc(C)on1)C(C)C
[3]
  Activity: 100%
[4]
  Activity: 96%
[5]
  Activity: 101%
[6]
  Activity: 100%
[9]
  EC90: 140 nM
[1]
  K obs / 1: 1.5e+06 M⁻¹ s⁻¹
[10]
  EC90: 50 nM
[11]
  EC90: 140 nM
[12]
  EC90: 40 nM
[7]
  Activity: 103%
[8]
  Activity: 100%
[2]
  CC50: > 100000 nM

## CCOC(=O)/C=C/[C@H](CCC(N)=O)NC(=O)[C@H](Cc1ccccc1)NC(=O)[C@H](CC(C)C)NC(=O)OCc1ccccc1
[13]
  Activity: 100%
[14]
  Activity: 39%
[15]
  Activity: 96%
[16]
  Activity: 92%
[17]
  Activity: 101%
[18]
  Activity: 98%
[2]
  CC50: > 320000 nM
[19]
  EC50: 540 nM

## CCOC(=O)/C=C/[C@H](CCC(=O)NC)NC(=O)[C@H](Cc1ccccc1)NC(=O)[C@H](CC(C)C)NC(=O)OCc1ccccc1
[2]
  CC50: > 100000 nM

## CCOC(=O)/C=C/[C@H](CCC(=O)N(C)C)NC(=O)[C@H](Cc1ccccc1)NC(=O)[C@H](CC(C)C)NC(=O)OCc1ccccc1
[2]
  CC50: > 100000 nM

## CCOC(=O)/C=C/[C@H](C[C@@H]1CCCNC1=O)NC(=O)[C@H](Cc1ccccc1)NC(=O)[C@H](CC(C)C)NC(=O)OCc1ccccc1
[1]
  K obs / 1: 239000 M⁻¹ s⁻¹
[2]
  CC50: > 100000 nM

## CCOC(=O)/C=C/[C@H](C[C@@H]1CCNC1=O)NC(=O)[C@H](Cc1ccccc1)NC(=O)[C@H](CC(C)C)NC(=O)OCc1ccccc1
[1]
  K obs / 1: 257000 M⁻¹ s⁻¹
[20]
  K obs / 1: 31000 M⁻¹ s⁻¹
[2]
  CC50: > 100000 nM

## CCOC(=O)/C=C/[C@H](C[C@@H]1CCNC1=O)NC(=O)[C@@H](CC(=O)[C@@H](NC(=O)c1cc(C)on1)C(C)C)Cc1ccc(F)cc1
chymotrypsin
  half-life: > 1 h
[21]
  half-life: > 0.5 h
[22]
  half-life: > 1 h
[23]
  half-life: > 1 h
peptidase
  half-life: > 1 h
[3]
  Activity: 100%
[4]
  Activity: 98%
[5]
  Activity: 100%
[6]
  Activity: 99%
[9]
  EC90: 41 nM
[1]
  K obs / 1: 1.09e+06 M⁻¹ s⁻¹
[10]
  EC90: 30 nM
[11]
  EC90: 100 nM
[12]
  EC90: 20 nM
[7]
  Activity: 100%
[8]
  Activity: 100%
[2]
  CC50: > 100000 nM
[24]
  half-life: < 2 min

## CCOC(=O)/C=C/[C@H](C[C@H]1CCNC1=O)NC(=O)[C@H](Cc1ccccc1)NC(=O)[C@H](CC(C)C)NC(=O)OCc1ccccc1
[1]
  K obs / 1: 18000 M⁻¹ s⁻¹
[2]
  CC50: > 100000 nM

## CCOC(=O)/C=C/[C@H](CN1CCNC1=O)NC(=O)[C@H](Cc1ccccc1)NC(=O)[C@H](CC(C)C)NC(=O)OCc1ccccc1
[1]
  K obs / 1: 10900 M⁻¹ s⁻¹
[2]
  CC50: > 100000 nM
